The text below walks through data of the RNAGym collection of RNA variant scans (doi:10.1126/science.aae0568).

This sample holds only a part of the variants without activity.

The labels stand for the following.
B1: tRNA (parent)
chain: GUUCCGUUGGCGUAAUGGUAACGCGUCUCCCUCCUAAGGAGAAGACUGCGGGUUCGAGUCCCGUACGGAACG

This data set covers variants of B1. In words: yeast fitness relative to wild type (ratio to wild type); higher = fitter; tRNA-Arg(CCU), competitive growth, 37 C, YPD. In a few lines:
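Start and end populations of a pooled competition were compared by 100-nucleotide paired-end sequencing of gene amplicons. The Saccharomyces cerevisiae strains carried tRNA-Arg(CCU) gene variants at the native genomic locus, synthesised with a 3% per-site mutation rate at 69 sites, and competed in YPD at 37°C for 24 hours in six parallel replicates. Darwinian fitness relative to wild type was based on the change in genotype frequencies. Genotypes required ≥ 100 starting reads, and estimates < 0.5 were set to 0.5.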
As for GUUCCGUUGGCAUAGUGGUAACGCGUCUCCCUCCUAAGGAGAAGACUACGGGUUCGAGUCCCGUACGGAACG, the yeast fitness is 0.763.
Consider GUUCCGUUGGUGUAAUGGUAACGCGUCUCCCUCCUAAGGAGAAGACGGCGGGUUCGAGUCCCGUACGGAACG, for which the yeast fitness turned out to be 0.688.
Then GUUCCGUUGGUGUAAUGGUAACGCGUCUCCCUCCUAAGGAGAAGACCGCGGGUUCGAGUCCCGUACGGAACG, with 1.04; and GUUCCGUUGGCAUGAUGGUAACGCGUCUCCCUCCUAUGGAGAAGACUGCGGGUUCGAGUCCCGUACGGAACG, with 0.551; and GUUCCGUUGGUGUAAUGGUAACGCGUCUCCCUCCCAAGGAAAAGACUGCGGGUUCGAAUCCCGUACGGAACG, with at most 0.5.
The result for GUUCCGUUGGUGUAAUGGUAACGCGUCUCCCUCCUAAGGAGAAGACCGCGCGUUCGAGUCCCGUACGGAGCG reads 0.669; that for GUUCCGUUGGCAUCAUGGUAACGCGUCUCCCUCCUAAGGAGAAGACUGCGGGUUCGAGUCCCGUACGGAACG, 0.796.
Then GUUCCGUUGGUGUAAUGGUAACGCGUCUCCCUCCUAAGGAGAAGACCGCGGGUUCGAGUCCCGUACAGAACG, with 0.783.
For the variant GUUCCGUUGGCAUUAUGGUAACGCGUCUCCCUCCUAAGGAGAAGACUGCGGGUUCGGGUCUCGUACGGAACG, the yeast fitness is at most 0.5.
The result for GUUCCGUUGGCAUGAUGGUGACGCGUCUCCCUCCUAAGGAGAAGACUGCGGGUUCGAGUCCCAUACGGAACG reads at most 0.5; that for GUUCCGUUGGUGUAAUGGUAACGCGUCUCCCCCCUAAGGUGAAGACUGCGGGUUCGAGUCCCGUACGGAACG, 0.785.
Then GUUCCGUUGGCAUUAUGGUAACGCGUCUCCCUCCUAAGGAGAAGACUGCGGGUUCGAGUCCCGUAAGGAACG, with at most 0.5; and GUUCCGUUGGCAUCAUGGUAACGCGUCUCCCUCGUAAGGAGAAGACUGCGGGUUUGAGUCCCGUACGGAACG, with at most 0.5.
The result for GUUCCGUUGGUGUAAUGGUAACGCGUCUCCCACCUAAGGAGAAGACUGCGGGUUCGAGUCCCGUACGGAACG reads 0.772.
As for GUUCCGUUGGUGUAAUGGUAACGCGUCUCCCCCCUAAGGAGAAGACUGCGGGUUCGAGUCCCGUACGGAACG, the yeast fitness stood at 0.933.
The result for GUUCCGUUGGCAUAGUGGUAACGCGUCUCCCUCCUAAGGAGAAGACUGCGGGUUCGAGUCCCGUCCGGCACG reads at most 0.5; that for GUUCCGUUGGCAUACUGGUAACGCGUCUCCCUCCUAAGGAGAAGAGUGCGGGUUCGAGUCCCGUACGGAACG, 0.567; that for GUUCCGUUGGCAUAGUGGUAAUGCGUCUCCAUCCGAAGGAGAAGACUGCGGGUUCGAGUCUCGUCCGGAACG, at most 0.5.
Then GUUCCGUUGGCAUAAUGGUAACGCGUCUCCCUCCUAAGGAGAAGACUGCGGGUUCGAGUCCCGUACGGAACG, with 0.999; and GUUCCGUUGGCAUGAUGGUAACGCGUGUCCCUCGUAUGGAGAAGACUGCGGGUUCGAGUCCCGAACGGAACG, with at most 0.5; and GUUCCGUUGGCAUCAUGGUAACGCGUGUCCCUCCUAAGGAGAAGAGUGCGGGUUCGAGUCCCGUGCGGAACG, with at most 0.5.
Then GUUCCGUUGGUGUAAUGGUAACGCGUCUCCCUCCUAAGGAGAAGACUGCGGGUUCGAGACCCGUACAGAACG, with 0.542.
Turning to GUUCCGUUGGCAUACUGGUAACGCGUCUCCCUCCUAAGCAGAAGAUUGCGGGUUCGAGUCCCGUACGGAACG, the yeast fitness is at most 0.5.
The result for GUUCCGUUGGUGUAAUGGUAACGCGUCCCCCGCCUAAGGAGAAGACUGCGGGUUCGAGUCCCGUACGGAUCG reads at most 0.5; that for GUUCCGUUGGUGUAAUGGUAACGCGUCCGCCUCCUAAGGAGAAGACUGCGGGUUCGAGUCCCGUACGGAACG, 0.541; that for GUUCCGUUGGUGUAAUGGUAACGCGUCCCGCUCCUAAGGAGAAGACUGGGGGUUCGAGUCCCGUACGGAACG, at most 0.5.
The result for GUUCCGUUGGCAUAUUGGUACCGCGUCUCCCUCCUAAGGAGAAGACUGUGGGUUCGAGUCCCGUACGGAACG reads at most 0.5; that for GUUCCGUUGGCAUGAUGGUAACGCGUCUCGCUCCUAAGGAGAAGAAUGCGGGUUCGAGUCCCGUACUGAACG, at most 0.5.
Take GUUCCGUUGGCAUGAUGGUAACGCGUCUCGCUCCUAAGGAGAAGAAUGCGGGUUCGAGUCCCGUACGGAACG: the yeast fitness turned out to be 0.882.
On to GUUCCGUUGGCAUGAUGGUAACGGGUCUCCCUCCUAAGGUGAAGAAUGCGGCUUCGAGUCCCGUACGGAACG, for which the yeast fitness was at most 0.5.
Then GUUCCGUUGGUGUAAUGGUAACGCGUCCCCCUCCUAAGGCGAAGACUGCCGGUUCGAGUCCCGUACGGACCG, with at most 0.5; and GUUCCGUUGGCAUACUGGUAACGCGUCUCCCUCCUAAGGAGAAGUCUGCGGGUUCGAGUCCCGUACGGAACG, with 0.87; and GUUCCGUUGGUGUAAUGGUAACGCGUCUCCCUCCAAAGGAGAAGACUCCGGGUUCGAGUCUCGUACGGAACG, with at most 0.5.
The result for GUUCCGUUGGUGUAAUGGUAACGCGUCUCCCUCCCAAGGAGAAGAGUGCGGCUUCGAGUCCCGUACGCAACG reads at most 0.5; that for GUUCCGUUGGCAUAGUGGUAACGCGUCUCCCUCCUAAGGAGAACACUGCGGGUUCGAGACCCGUACGGAACG, at most 0.5.
The result for GUUCCGUUGGUGUAAUGGUAACGCGUCUCCCUCCAAAAGAGAAGACUGCGGGUUAGAGUCGCGUACGGAACG reads at most 0.5.
Consider GUUCCGUUGGUGUAAUGGUAACGCGUCUCCCUCCUAAGGAGAAGACUGCGGGUCCGAGUCCCGUACGGAACG, for which the yeast fitness amounted to 0.844.
Then GUUCCGUUGGUGUAAUGGUAACGCGUCUCCCUCCUAAGGAGAAGACUGCGGGUACGAGUCCCGUACGGAACG, with 0.733.
